From PubChem
Rows were chosen to be rich in hits. Some 1.5% of all compounds tested hit in one or more screens of this group.
S100A4 MyoIIA – S100A4-myosin IIA interaction inhibition | P26447 | S100A4/TAMRA-MyoIIA peptide fluorescence polarization | inhibition, % at 10.7 µM | actives 0.14% (n = 360,000) | AID 652163;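 active means mean inhibition of at least 70% across replicates, with every replicate also reaching that level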
Target sequence (P26447 whole entry, looked up): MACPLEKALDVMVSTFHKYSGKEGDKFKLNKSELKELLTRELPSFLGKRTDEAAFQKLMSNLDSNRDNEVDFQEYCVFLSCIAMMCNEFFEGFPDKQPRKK
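Assay system: human S100A4 monomer with TAMRA-labelled myosin IIA peptide / Buffer or medium: Calcium-containing HEPES buffer, pH 7.2 / Reagent: TAMRA-labelled myosin IIA heavy-chain peptide probe, 5 nM / Compound: one dose per compound / Timing: polarization read 5 min after assay mix addition, stable 5–60 min / Benchmarks: neutral control DMSO, positive control TFP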
GSIS activator – GLuc luminescence reporter in INS-1E cells, primary screen for activators of glucose-dependent secretion of insulin | INS-1E GLuc reporter insulin secretion, 2-3 h | activation, % at 16.6 µM | actives 0.61% (n = 370,000) | AID 743287;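 active means lowest replicate activation of at least 40%, so every replicate reaches that level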;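 further: 0% = median of neutral control wells and 100% = median of IBMX positive control wells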
SIRT5 inh – blocks human SIRT5 desuccinylation of peptide. Purified SirT5, succinyl-peptide AMC, trypsin-coupled fluorescence. Q9NXA8. actives 1.1% (n = 330,000). inhibition, % at 15 µM; in the data active means inhibition above about 15%
ERp5 inh – blocks human ERp5 reductase activity on insulin; Q15084; ERp5 insulin aggregation, absorbance 650 nm, 90 min; inhibition, % at 9.99 µM; actives 0.05% (n = 350,000); AID 651711;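 active means mean replicate inhibition above about 25%, with every replicate also reaching it, limit read from the data, passing the limit was not always enough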
PDI turbidity – blocks human protein disulfide isomerase activity | P07237 | PDI insulin aggregation turbidity, A650, 90 min | inhibition, % at 10 µM | actives 0.052% (n = 350,000);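 active means mean inhibition across replicates of 30% or more, whatever share of single replicates reach that level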
Target sequence (P07237 whole entry, looked up): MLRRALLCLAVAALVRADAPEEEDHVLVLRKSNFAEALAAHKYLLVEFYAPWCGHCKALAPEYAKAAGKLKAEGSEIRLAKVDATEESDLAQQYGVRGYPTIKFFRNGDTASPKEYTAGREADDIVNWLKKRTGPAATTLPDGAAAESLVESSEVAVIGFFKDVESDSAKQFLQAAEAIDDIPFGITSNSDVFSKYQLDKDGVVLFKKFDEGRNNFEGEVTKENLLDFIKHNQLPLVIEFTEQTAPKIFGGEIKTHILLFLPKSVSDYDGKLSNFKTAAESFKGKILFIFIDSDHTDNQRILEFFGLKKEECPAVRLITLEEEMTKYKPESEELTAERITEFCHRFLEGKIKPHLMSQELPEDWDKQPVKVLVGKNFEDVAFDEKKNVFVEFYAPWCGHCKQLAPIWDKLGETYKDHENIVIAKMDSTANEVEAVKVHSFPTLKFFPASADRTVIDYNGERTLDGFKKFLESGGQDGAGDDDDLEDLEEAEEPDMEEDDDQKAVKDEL
The depositor's hits bear a star; ? = inconclusive; / = not tested or not shown.

SMILES | S100A4 MyoIIA | GSIS activator | SIRT5 inh | ERp5 inh | PDI turbidity
CC(C)C[C@H]1CN(CCCC[C@@H]2CNC(=O)C(=O)N2Cc2ccccc2)C(=O)C(=O)N1Cc1ccccc1 | 90.4* | 2.0 | -1.2 | 3.1 | /
COc1ccc(OC)c(NC(=O)C2CCN(C(=O)c3cccs3)CC2)c1 | 2.6 | -10.7 | 22.1* | 4.5 | -1.8
O=C(NCc1ccccn1)c1coc(=O)c(Br)c1 | / | 101.6* | / | / | -9.4
CC(C)CC#Cc1ccc([C@@H]2[C@@H](CO)N3C(=O)CN(S(C)(=O)=O)C[C@@H]23)cc1 | / | -13.2 | / | / | /
Cc1cc(C(=O)Nc2cccc3c2O[C@@H](CN(C)Cc2ccc(Oc4ccccc4)cc2)[C@H](C)CN([C@H](C)CO)C3=O)n(C)n1 | 0.9 | 6.2 | 22.2* | 5.2 | /
CCCNC(=O)N1[C@H](CO)[C@H](c2ccccc2)C12CN(C(=O)CC1CC1)C2 | -10.6 | -2.6 | 7.0 | 2.3 | /
COc1cc2c(cc1OC)C(c1cccc([N+](=O)[O-])c1)NC(=O)C2 (stereo not drawn) | 3.3 | 70.4* | -3.0 | ? | 3.4
CCCCCCN1C[C@H](n2cc(COC(=O)c3ccccc3)nn2)[C@@H](O)C[C@@H]1c1ccc(C)cc1 | -7.1 | 162.9* | 0.7 | 2.0 | -7.9
Cc1nn(-c2ccccc2)c2nc(C(F)F)cc(C(F)F)c12 | -2.7 | 70.0* | 0.4 | -30.8 | 3.7
C[C@@H]1CN([C@H](C)CO)C(=O)c2cc(NS(=O)(=O)c3cccs3)ccc2O[C@@H](C)CCCCO[C@H]1CN(C)Cc1ccc(C(=O)O)cc1 | 4.6 | 38.6 | 7.6 | -5.7 | /
O=C(COC(=O)c1cccc(Br)c1)NC(=O)NC1CCCC1 | 3.4 | 1.7 | -0.3 | -1.5 | 4.3
CCCn1nc(Oc2nc(N(C)C)nc(N(C)C)n2)ccc1=O | -3.9 | 9.3 | 19.3* | -1.8 | 4.9
O=C(C[C@H]1CC[C@H](NC(=O)CCN2CCCCC2)[C@H](CO)O1)NCc1ccc(Cl)c(Cl)c1 | -6.5 | 13.3 | -0.7 | 3.4 | /
O=C(O)CCNc1ccc(NCCC(=O)O)c2c1C(=O)c1ccccc1C2=O | 9.9 | -6.5 | 17.1* | -1.9 | 3.3
CN(C(=O)c1ccc2c(c1)OCO2)C1(C)CCS(=O)(=O)C1 (stereo not drawn) | -3.1 | 8.1 | 2.3 | -3.0 | 0.9
CCOC(=O)C1CCCN(C(=O)C2c3ccccc3Oc3ccccc32)C1 (stereo not drawn) | / | / | / | / | -11.6
Cn1nnnc1Sc1ncnc2scc(-c3ccccc3)c12 | -7.4 | 45.4* | -4.6 | 1.2 | -5.0
CC(C)(O)C#Cc1ccc([C@H]2[C@@H](CO)N3CCCCN(C(=O)c4ccc(F)cc4)C[C@H]23)cc1 | 53.4 | 6.8 | 0.5 | 0.2 | /
Cc1ccc(S(=O)(=O)NCC[C@H]2CC[C@H](NC(=O)C3CCOCC3)[C@H](CO)O2)cc1 | -6.0 | 22.2 | 5.9 | -1.2 | /
C[C@H](CO)N1C[C@H](C)[C@@H](CN(C)S(=O)(=O)c2cccs2)OCCCC[C@H](C)Oc2ccc(NS(=O)(=O)c3cccs3)cc2C1=O | -7.6 | -6.1 | 9.1 | 3.0 | /
CO[C@@H]1CN(C)C(=O)c2cc(NC(=O)Nc3cc(Cl)cc(Cl)c3)ccc2OC[C@@H](C)NC[C@@H]1C | / | -12.4 | / | / | /
COCC(=O)N1[C@H](CO)[C@H](c2ccccc2)[C@@H]1CNC(=O)c1ccccn1 | 1.2 | 12.4 | 15.0* | -1.2 | /
COc1ccc(-c2ccc(-c3noc(-c4ccco4)n3)c(OC)n2)cc1 | / | 55.4* | / | / | 2.3
COCC(=O)N1[C@H](CO)[C@@H](c2ccccc2)C12CN(C(=O)Cc1ccccn1)C2 | 96.8* | 34.3 | 0.3 | -1.7 | /
CCOc1cc(-c2noc(CCC(=O)NCCc3ccccc3)n2)ccc1OC | 0.5 | 1.5 | 1.2 | 4.1 | 14.9
SMILES | S100A4 MyoIIA | GSIS activator | SIRT5 inh | ERp5 inh | PDI turbidity
CN(C)C(=O)c1cccc(-c2ccc([C@@H]3[C@H]4CN(C(=O)C5CC5)CC(=O)N4[C@H]3CO)cc2)c1 | -13.7 | 4.2 | -1.2 | 7.7 | /
C[C@@H]1CN([C@H](C)CO)C(=O)c2cc(NS(=O)(=O)c3cccs3)ccc2O[C@@H](C)CCCCO[C@H]1CN(C)Cc1ccc(Cl)c(Cl)c1 | 6.5 | -21.5 | 5.4 | -0.2 | /
O=C(N[C@@H](Cc1ccccc1)C(=O)NC1CC1)c1ccc(Cl)cc1 | -0.8 | 4.9 | 24.6* | 2.4 | -7.3
C[C@H]1CCCCO[C@@H](CN(C)Cc2ccc(C(F)(F)F)cc2)[C@@H](C)CN([C@@H](C)CO)C(=O)c2cc(NC(=O)CCC(F)(F)F)ccc2O1 | -2.3 | -7.3 | 16.2* | 6.5 | /
Cc1cccc2nc(-c3ccco3)c(Nc3ccccc3)n12 | 0.8 | 41.0* | -1.3 | 8.3 | 7.9
O=C(N/N=C\c1ccc([N+](=O)[O-])o1)c1cncc(Br)c1 | -1.2 | -4.7 | 21.3* | 2.2 | -0.7
CSc1cccc(CN2CCN(Cc3ccc(F)c(F)c3)C(CCO)C2)c1 (stereo not drawn) | -0.1 | -1.1 | 15.6* | -2.4 | 4.1
CC(C)(O)C#Cc1ccc([C@H]2[C@H](CO)N3CCCCN(C(=O)c4ccc(F)cc4)C[C@@H]23)cc1 | 104.4* | 1.7 | 3.7 | -4.5 | /
N/C(=N\N=C\c1cccs1)SC1CC(=O)N(c2cccc([N+](=O)[O-])c2)C1=O (stereo not drawn) | -1.7 | 2.0 | -1.5 | 4.1 | -2.7
Oc1ccc(-c2cnns2)c(O)c1 | -1.6 | -19.1 | 30.6* | 4.9 | -8.3
COc1ccc(NC(=O)C2CC2)cc1OC1CCCC1 | / | / | / | / | -0.8
COc1ccccc1CNc1ncccc1[N+](=O)[O-] | 1.6 | 14.5 | 15.8* | 0.1 | -1.4
CO[C@H]1CN(C)C(=O)c2cc(NC(C)=O)ccc2OC[C@@H](C)N(C(=O)C2CCC2)C[C@@H]1C | -9.2 | -3.6 | -4.6 | -0.8 | /
O=C(c1ccncc1)N1CC2(C1)[C@@H](c1ccccc1)[C@@H](CO)N2CC1CCCC1 | 7.0 | -10.1 | 18.0* | 9.3 | /
O=C1NC(Cc2ccc(O)cc2)c2nc3ccc(F)cc3c(=O)n2-c2cc3ccccc3cc21 (stereo not drawn) | 4.9 | -0.9 | 28.8* | 8.7 | 25.4
Cc1ccccc1NC(=O)COC(=O)c1n[nH]c(=O)c2ccccc12 | -1.9 | 2.0 | 1.9 | 1.3 | 2.5
C[C@]12CCC3C4(C=CC5(C=C4C(=O)C4CCCCC4)C[C@@H](O)CC[C@]35C)C1CC[C@@]2(O)CN1CCC(n2c(=O)[nH]c3ccccc32)CC1 (stereo partly drawn) | 1.4 | / | -1.3 | 2.5 | /
CCCCCCc1ccc(OCC(=O)OC)cc1OCC(=O)OC | 5.8 | -2.2 | 22.9* | 6.0 | 12.2
O=C(Nc1ccccc1)N1CCCCN2[C@@H](CO)[C@H](c3ccc(C#Cc4ccccn4)cc3)[C@@H]2C1 | 27.1 | -19.2 | 3.2 | 4.1 | /
O=C(N1CCCCC1)C1(c2ccccc2)CCCCC1 | -3.5 | / | -3.6 | 0.5 | 4.5
COc1ccc(-c2nc(-c3cccnc3)no2)cc1OC | 2.4 | 57.7* | 0.7 | 1.1 | -0.6
